MrgX1 PAM = allosterically activates human MrgX1 receptor signaling. Q96LB2. MrgX1-HEK293, Fluo-4 calcium flux, FDSS; hits give high values. B-score at 10 µM. 0.63% of 310,000 active;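 active = plate-corrected calcium response at least 3 library SD above typical, normal starting fluorescence, not activating the receptor alone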;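 also: compound read alongside a low EC10 to EC30 dose of BAM8-22 agonist; peak minus trough fluorescence over baseline measured at the second addition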
Target sequence (Q96LB2 whole entry, looked up): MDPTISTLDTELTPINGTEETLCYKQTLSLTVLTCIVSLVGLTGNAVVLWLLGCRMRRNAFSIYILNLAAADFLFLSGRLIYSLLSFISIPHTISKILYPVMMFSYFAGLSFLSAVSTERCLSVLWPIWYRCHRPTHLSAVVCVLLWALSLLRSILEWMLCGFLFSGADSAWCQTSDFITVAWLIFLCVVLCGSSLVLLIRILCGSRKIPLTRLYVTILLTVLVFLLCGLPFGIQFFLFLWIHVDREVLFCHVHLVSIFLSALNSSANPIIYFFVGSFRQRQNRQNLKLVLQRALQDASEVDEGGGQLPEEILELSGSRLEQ
MrgX1 ag = human MrgX1 receptor agonism, primary screen | B-score at 10 µM | 0.44% of 310,000 active | MrgX1-HEK293 cells, Fluo-4 calcium fluorescence, agonist mode; hits give high values | Q96LB2;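 active = calcium response B-score plate-corrected fluorescence ratio at least 3 library SD, with starting fluorescence B-score inside 5 SD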
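Test system: HEK293 cells stably expressing human MrgX1 receptor; amount: 15,000 cells per well; doses: compound delivered in addition one of three; times: overnight plating before 1 h dye loading; detection: Fluo-4 NW calcium-flux fluorescence, kinetic read; read-out basis: B-scored fluorescence response ratio; controls: positive and negative controls per plate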
RGS4 block = human RGS4 inhibition; B-score at 10 µM; HEK293 M3R/RGS4 inducible, Fluo-4 calcium flux; hits give high values; triggered by carbachol at its EC20; 0.45% of 310,000 active;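 active = B-score, a plate-corrected calcium signal, over three deviations above library mean, with baseline fluorescence within five deviations of library mean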;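 also: RGS4 expression induced by doxycycline in cells with stable M3 receptor; B-score is computed from the integrated fluorescence ratio over baseline after carbachol; higher B-score means a larger calcium signal and so more RGS4 inhibition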
Target sequence (P49798 whole entry, looked up): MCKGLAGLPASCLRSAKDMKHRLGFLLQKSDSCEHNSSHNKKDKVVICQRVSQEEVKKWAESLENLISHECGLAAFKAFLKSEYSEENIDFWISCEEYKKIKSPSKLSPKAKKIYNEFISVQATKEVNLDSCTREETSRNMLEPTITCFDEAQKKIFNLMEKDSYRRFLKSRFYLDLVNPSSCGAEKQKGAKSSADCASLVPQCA
MrgX1 antagonist = blocks BAM8-22 activation of human MrgX1 receptor | Q96LB2 | MRGX1-HEK293 calcium flux, Fluo-4, BAM8-22 antagonism; hits give low values | B-score at 10 µM | 1.3% of 310,000 active;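 active = calcium-response B-score plate-corrected more than 3 library SD below zero, starting fluorescence within 5 deviations, no agonist response on first addition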;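 also: peak minus trough fluorescence over baseline after final BAM8-22 challenge near maximal dose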
RGS4 pot = RGS4 potentiation or activation; 0.92% of 310,000 active; AID 463111; B-score at 10 µM; HEK293 M3R/inducible RGS4, carbachol calcium flux Fluo4; hits give low values;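 active = B-score of the integrated calcium signal more than 4 SD below the library mean, with starting fluorescence not abnormally high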;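 also: negative B-score means reduced calcium response which marks RGS4 activation or potentiation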
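test system = HEK293 cells with stable M3R and inducible RGS4 | schedule = recording 10 s baseline at 1 Hz, 100 s post-agonist | technique = Fluo4-AM (2 µM) calcium-flux fluorescence, kinetic read | measure = Agonist-evoked peak-minus-minimum fluorescence over baseline, integrated ratio, B score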
* marks the source's active call; other numbers are inactive results; ! = a repeat was not active. Only some compounds are listed: those with a hit (about 3.5% of all), similar ones and a draw of the others.

`N#Cc1c(OCC(=O)c2ccccc2)nc2c(c1-c1ccco1)CCc1ccccc1-2` gave MrgX1 PAM inactive, MrgX1 ag inactive, RGS4 block inactive, MrgX1 antagonist inactive and RGS4 pot inactive.
Cc1cc(C(=O)CSc2nnc(-c3ccccc3F)o2)c(C)n1Cc1cccs1 was read as MrgX1 PAM inactive, MrgX1 ag inactive, RGS4 block inactive, MrgX1 antagonist -6.04* and RGS4 pot inactive.
Cc1nn(Cc2c(Cl)cccc2Cl)c(C)c1NC(=O)CCCn1nc(C)c([N+](=O)[O-])c1C was read as MrgX1 PAM inactive, MrgX1 ag inactive, RGS4 block inactive, MrgX1 antagonist -4.54* and RGS4 pot inactive.
For COc1ccc(CN(CCC(c2ccccc2)c2ccc(OC(C)C)cc2)C(=O)CCl)cc1OC (configuration not stated) the results were MrgX1 PAM 10.3*, MrgX1 ag inactive, RGS4 block inactive, MrgX1 antagonist inactive and RGS4 pot -7.14*.
Screening O=c1[nH]c(Cc2ccccc2)nc2c1oc1ccccc12 returned MrgX1 PAM inactive, MrgX1 ag inactive, RGS4 block inactive, MrgX1 antagonist inactive and RGS4 pot inactive.
`O=[N+]([O-])c1ccc(N/N=C/C=C/c2ccco2)cc1` gave MrgX1 PAM inactive, MrgX1 ag inactive, RGS4 block inactive, MrgX1 antagonist -10.4* and RGS4 pot -7.36*.
For CCCCCCCCCCCCCCCCn1cc[n+](C)c1 the results were MrgX1 PAM inactive, MrgX1 ag inactive, RGS4 block inactive, MrgX1 antagonist -7.33*! and RGS4 pot -9.54*!.
For CCCN1C(=O)/C(=C/c2c(NCCCOC(C)C)nc3c(C)cccn3c2=O)SC1=S the results were MrgX1 PAM inactive, MrgX1 ag inactive, RGS4 block inactive, MrgX1 antagonist -10.4* and RGS4 pot inactive.
`COc1ccc(Cl)cc1NC(=O)COC(=O)CCCN1C(=O)c2ccccc2C1=O` gave MrgX1 PAM inactive, MrgX1 ag inactive, RGS4 block inactive, MrgX1 antagonist inactive and RGS4 pot inactive.
CCOC(=O)c1cc2occc2n1CC(=O)N1CCOCC1 was read as MrgX1 PAM inactive, MrgX1 ag inactive, RGS4 block inactive, MrgX1 antagonist inactive and RGS4 pot inactive.
C=CCN(CC(O)c1cccc([N+](=O)[O-])c1)C(C)CCc1ccccc1 (configuration not stated) was read as MrgX1 PAM 15.9*, MrgX1 ag inactive, RGS4 block inactive, MrgX1 antagonist inactive and RGS4 pot inactive.
CC(C)Oc1ccc(OCCCN2CCCCCC2)cc1 was read as MrgX1 PAM inactive, MrgX1 ag inactive, RGS4 block inactive, MrgX1 antagonist inactive and RGS4 pot -7.21*.
COc1ccc(Oc2nc(Oc3ccc(OC)cc3)nc(Oc3ccc(OC)cc3)n2)cc1 was read as MrgX1 PAM inactive, MrgX1 ag inactive, RGS4 block inactive, MrgX1 antagonist -6.5* and RGS4 pot inactive.
C=CCSc1nnc(NC(=O)CN2C(=O)NC3(CCCC3)C2=O)s1 was read as MrgX1 PAM inactive, MrgX1 ag inactive, RGS4 block inactive, MrgX1 antagonist inactive and RGS4 pot inactive.
Screening COC(=O)c1cc(C(=O)OCC(=O)Nc2ccccc2OC(F)F)cc([N+](=O)[O-])c1 returned MrgX1 PAM inactive, MrgX1 ag inactive, RGS4 block inactive, MrgX1 antagonist inactive and RGS4 pot inactive.
For CC(C)N(CCC(=O)c1ccc2ccccc2c1)Cc1ccccc1 the results were MrgX1 PAM inactive, MrgX1 ag 38.9* and MrgX1 antagonist inactive.
For Cc1ccc(-c2cc(C(=O)N/N=C/c3c(C)nn(-c4ccccc4)c3C)n[nH]2)s1 the results were RGS4 block inactive and RGS4 pot -7.7*.
For O=C(Nc1ccc(CN2CCCCC2)cc1)c1c(F)c(F)c(F)c(F)c1F the results were MrgX1 PAM inactive, MrgX1 ag inactive, RGS4 block inactive, MrgX1 antagonist inactive and RGS4 pot -7.29*.
`CC(=O)n1c(-c2ccccc2)c(CO)c2ccccc21` gave MrgX1 PAM 21.6*, MrgX1 ag inactive, RGS4 block inactive, MrgX1 antagonist inactive and RGS4 pot inactive.
COc1cc([N+](=O)[O-])ccc1NC(=O)Nc1cccnc1 was read as MrgX1 PAM inactive, MrgX1 ag inactive, RGS4 block inactive, MrgX1 antagonist inactive and RGS4 pot inactive.
Screening COc1ccc(Cl)c(OC)c1C(=O)NC(=O)Nc1c(F)cc(F)cc1F returned MrgX1 PAM inactive, MrgX1 ag inactive, RGS4 block inactive, MrgX1 antagonist inactive and RGS4 pot inactive.
For COc1ccc(C(C)(C)NC(=O)C2CCC(=O)N(C3CCCC3)C2)cc1OC (configuration not stated) the results were MrgX1 PAM inactive, MrgX1 ag inactive, RGS4 block inactive, MrgX1 antagonist inactive and RGS4 pot inactive.
Cc1cccc(-n2cnc3cc([N+](=O)[O-])ccc32)c1 was read as MrgX1 PAM 8.21*, MrgX1 ag inactive, RGS4 block inactive, MrgX1 antagonist inactive and RGS4 pot inactive.
Screening CCCCCc1ccc(OCCCC[n+]2ccccc2)c(CCCCC)c1 returned MrgX1 PAM inactive, MrgX1 ag inactive, RGS4 block inactive, MrgX1 antagonist inactive and RGS4 pot -7.75*.
`CCC(C)c1ccc(NC(=O)Nc2cccnc2)cc1` (configuration not stated) gave MrgX1 PAM inactive, MrgX1 ag inactive, RGS4 block inactive, MrgX1 antagonist inactive and RGS4 pot inactive.
CCCCOc1ccccc1C(=O)NNC(=S)NC(=O)c1ccccc1[N+](=O)[O-] was read as MrgX1 PAM inactive, MrgX1 ag inactive, RGS4 block inactive, MrgX1 antagonist -5.77* and RGS4 pot inactive.
`Nc1cccn2c(-c3ccc(Cl)cc3)cnc12` gave MrgX1 PAM inactive, MrgX1 ag inactive, RGS4 block inactive, MrgX1 antagonist inactive and RGS4 pot inactive.
FC(F)Sc1ccc(NC(=S)NCC2CCCCC2)cc1 was read as MrgX1 PAM inactive, MrgX1 ag inactive, RGS4 block inactive, MrgX1 antagonist -5.12* and RGS4 pot inactive.
Screening COc1cc2ncc(S(=O)(=O)c3ccccc3)c(N3CCCC(C)C3)c2cc1OC (configuration not stated) returned MrgX1 PAM inactive, MrgX1 ag inactive, RGS4 block inactive, MrgX1 antagonist inactive and RGS4 pot -7.28*.

Screening results: PubChem BioAssay, Johns Hopkins Ion Channel Center
